Only a selection was taken, and hits are over-represented in it overall.
T cruzi HTS = inhibitors of intracellular Trypanosoma cruzi, primary screen, cell-based, plate reader, single point, set 2; actives 4.9% (n = 22,000); AID 651903, 2012; intracellular Trypanosoma cruzi in host cells; activity score (inhibition), % at 5.01 µM; in the data active means activity score above about 55%;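 further: parasites and compound incubated about four days before reading; 0% = median of neutral control wells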
INS-1E ATP HTS = protection of INS-1E cells from cytokine death, primary screen, ATP luminescence, single point. INS-1E cytokine-induced death, 48 h; normalised: neutral wells 0, positive control 100. protection from cytokine-induced ATP loss, % at 10 µM. actives 0.1% (n = 20,000). AID 488910, 2010;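 active means mean replicate protection from cytokine-induced ATP loss at least 50% and at least 75% of replicates each reaching 50%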
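assay system = INS-1E rat insulinoma cells | amount = 8000 cells per well | medium = phenol-red-free RPMI with 5% fetal bovine serum | doses = one compound concentration, pin transfer | timing = 48 h cytokine plus compound treatment, 10 min reagent incubation | also added = IL-1β, TNF-α and IFN-γ cytokine mix | signal = CellTiter-Glo luminescence measuring cellular ATP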
A1 apoptosis 2 = A1 inhibitors via caspase activation, primary screen, cell-based, luminescence, HTS, two replicates; MEF A1-2A-BIM cells, caspase-Glo luminescence, 3 h; percent of clofoctol response, DMSO zero; caspase activation, % (no concentration beside the values); 24,000 tested, under 10 active; AID 2465, 2010; in the data active means caspase activation above about 5.9%
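Material: mouse embryonic fibroblasts co-expressing A1 and BIM (A1-2A-BIM), primed for A1 dependence / Quantity: 2500 cells/well / Buffer or medium: RPMI-1640 growth medium with 10% FBS / Doses: 50 nL compound per well, pinned / Schedule: 3 h compound exposure at 37 °C / Signal: Caspase-Glo luminescence (DEVD substrate) / Measure: Caspase-3/7 activation, seen as rise in luminescence signal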
Numbers without * were called inactive.

Cc1ccc(S(=O)(=O)Nc2ccc3c(c2)CC(=O)N([C@H](C)CO)C[C@H](C)[C@H](CN(C)Cc2ccc(Cl)c(Cl)c2)O3)cc1 was read as T cruzi HTS 21, INS-1E ATP HTS -4 and A1 apoptosis 2 0.
`O=C(O)CCCCCC(=O)N/N=C/c1ccc(C(F)(F)F)cc1` gave T cruzi HTS -6 and INS-1E ATP HTS -3.
Screening Cc1noc(C)c1S(=O)(=O)Nc1ccc2c(c1)CC(=O)N([C@@H](C)CO)C[C@@H](C)[C@@H](CN(C)Cc1ccc(C(F)(F)F)cc1)O2 returned T cruzi HTS 34, INS-1E ATP HTS -10 and A1 apoptosis 2 -1.
`CC(C)(C)OC(=O)NC1(/C=N/NC(=O)c2ccc(C(=O)NO)cc2)CCCC1` gave T cruzi HTS -14 and INS-1E ATP HTS 17.
For C[C@@H]1CN([C@H](C)CO)C(=O)Cc2cc(NC(=O)Nc3ccc(F)cc3)ccc2O[C@@H]1CN(C)CC1CCCCC1 the results were T cruzi HTS 67*, INS-1E ATP HTS 2 and A1 apoptosis 2 2.
Screening C[C@H]1CN([C@@H](C)CO)C(=O)c2cccc(NC(=O)NC3CCCCC3)c2O[C@H]1CN(C)Cc1ccc(-c2ccccc2)cc1 returned T cruzi HTS -29 and INS-1E ATP HTS -19.
`C[C@H](CO)N1C[C@H](C)[C@H](CN(C)Cc2ccc(C(F)(F)F)cc2)Oc2c(NC(=O)CCCCCC(=O)Nc3ccccc3N)cccc2C1=O` gave T cruzi HTS 73*, INS-1E ATP HTS 9 and A1 apoptosis 2 1.
Screening C[C@H]1CN([C@@H](C)CO)C(=O)Cc2cc(N(C)C)ccc2O[C@@H]1CN(C)Cc1ccc2c(c1)OCO2 returned T cruzi HTS 64* and INS-1E ATP HTS -5.
Screening C[C@H](CO)N1C[C@H](C)[C@H](CN(C)S(=O)(=O)c2cccs2)Oc2c(NC(=O)Nc3ccc(C(F)(F)F)cc3)cccc2C1=O returned T cruzi HTS 84*, INS-1E ATP HTS -102 and A1 apoptosis 2 0.
`C[C@@H]1CN([C@@H](C)CO)C(=O)Cc2cc(NC(=O)Nc3ccc(C(F)(F)F)cc3)ccc2O[C@@H]1CN(C)Cc1ccccc1` gave T cruzi HTS 58* and INS-1E ATP HTS -33.
O=C(O)CCCCCCC(=O)N/N=C/c1cccnc1 was read as T cruzi HTS -12, INS-1E ATP HTS 11 and A1 apoptosis 2 0.
C[C@@H]1CN([C@@H](C)CO)C(=O)c2cccc(NC(=O)c3ccncc3)c2O[C@H]1CN(C)CC1CC1 was read as T cruzi HTS 41, INS-1E ATP HTS 11 and A1 apoptosis 2 -2.
For COc1ccc(/C=N/NC(=O)CCCCC(=O)NO)cc1OC the results were T cruzi HTS -22 and INS-1E ATP HTS 7.
`O=C(NN=C1CCCCCCC1)c1ccccc1O` gave T cruzi HTS -21 and INS-1E ATP HTS -3.
Screening COc1ccc(CN(C)C[C@@H]2Oc3ccc(NC(=O)Nc4ccc(C(F)(F)F)cc4)cc3CC(=O)N([C@H](C)CO)C[C@@H]2C)cc1 returned INS-1E ATP HTS -89 and A1 apoptosis 2 -1.
For Cc1noc(C)c1S(=O)(=O)Nc1ccc2c(c1)CC(=O)N([C@H](C)CO)C[C@@H](C)[C@H](CN(C)Cc1ccc(Cl)c(Cl)c1)O2 the results were T cruzi HTS 63*, INS-1E ATP HTS -20 and A1 apoptosis 2 0.
C[C@@H]1CN([C@H](C)CO)C(=O)Cc2cc(NC(=O)Nc3ccc(F)cc3)ccc2O[C@H]1CN(C)CC1CCCCC1 was read as T cruzi HTS 60* and INS-1E ATP HTS -40.
`Cc1ccc(S(=O)(=O)Nc2ccc3c(c2)C(=O)N([C@@H](C)CO)C[C@H](C)[C@@H](CN(C)Cc2ccc(-c4ccccc4)cc2)O3)cc1` gave T cruzi HTS 78*, INS-1E ATP HTS -5 and A1 apoptosis 2 0.
`C[C@@H]1CN([C@@H](C)CO)C(=O)Cc2cc(N(C)C)ccc2O[C@@H]1CN(C)Cc1ccc(Cl)c(Cl)c1` gave T cruzi HTS 43, INS-1E ATP HTS -17 and A1 apoptosis 2 -1.
For C[C@@H]1CN([C@@H](C)CO)C(=O)c2cc(NC(=O)Nc3ccc(C(F)(F)F)cc3)ccc2O[C@@H](C)CCCCO[C@@H]1CN(C)S(=O)(=O)c1cccs1 the results were A1 apoptosis 2 -1.
Screening C#CCOc1ccc(/C=N/NC(=O)c2ccccc2O)cc1 returned T cruzi HTS -20, INS-1E ATP HTS -30 and A1 apoptosis 2 -10.
For O=C(O)CCCCCC(=O)N/N=C/c1ccc(O)cc1Br the results were T cruzi HTS -19, INS-1E ATP HTS -9 and A1 apoptosis 2 0.
For C[C@H]1CN([C@@H](C)CO)C(=O)Cc2cc(NC(=O)Cc3ccccc3)ccc2O[C@H]1CN(C)Cc1ccc(Cl)c(Cl)c1 the results were T cruzi HTS 57*, INS-1E ATP HTS -27 and A1 apoptosis 2 1.
Screening CCn1c2ccccc2c2cc(/C=N/NC(=O)CCCCCCC(=O)Nc3ccccc3O)ccc21 returned T cruzi HTS 16 and INS-1E ATP HTS -12.
C[C@@H]1CN([C@@H](C)CO)C(=O)Cc2cc(NS(=O)(=O)c3ccc(Cl)cc3)ccc2O[C@@H]1CN(C)S(=O)(=O)c1ccccc1 was read as T cruzi HTS 47, INS-1E ATP HTS 10 and A1 apoptosis 2 1.
Screening C[C@@H]1CCCCO[C@@H](CN(C)CC2CCCCC2)[C@H](C)CN([C@H](C)CO)C(=O)c2cc(NC(=O)Nc3ccc(C(F)(F)F)cc3)ccc2O1 returned A1 apoptosis 2 8.3*.
`C[C@H]1CN([C@@H](C)CO)C(=O)Cc2cc(NS(=O)(=O)c3ccc(F)cc3)ccc2O[C@@H]1CN(C)Cc1ccc(Cl)c(Cl)c1` gave T cruzi HTS inconclusive and INS-1E ATP HTS -24.
Screening O=C(NO)c1ccc(C(=O)N/N=C/c2ccc(OCCO)cc2)cc1 returned T cruzi HTS -12 and INS-1E ATP HTS -1.
`C[C@@H]1CN([C@H](C)CO)C(=O)Cc2cc(NC(=O)Nc3ccc(C(F)(F)F)cc3)ccc2O[C@@H]1CN(C)Cc1ccccc1` gave T cruzi HTS 69* and INS-1E ATP HTS -32.
For COc1cc(O)cc(OC)c1/C=N/NC(=O)CCCCC(=O)NO the results were T cruzi HTS -15 and INS-1E ATP HTS 15.
`C[C@@H]1CN([C@@H](C)CO)C(=O)c2cc(NS(=O)(=O)c3ccc(F)cc3)ccc2O[C@@H]1CN(C)Cc1ccc(Oc2ccccc2)cc1` gave T cruzi HTS 3 and INS-1E ATP HTS -33.
COc1cc2c(cc1O)C(c1cccs1)N(Cc1cccc(OC(F)(F)F)c1)CC2 (stereo not drawn) was read as A1 apoptosis 2 0.

Source: PubChem
